Active and inactive are the calls of the source.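 The calls were made as follows: active = cell viability under 70% at any tested dose, a measure not printed in our tables; inactive = the rest.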
These compounds were tested on HEp-2 cells, viability, luminescence (cytotoxicity counter-screen) (assay: HEp-2 viability loss, luminescent readout – cell-based, synthesized compounds, set 4, cytotoxicity control for RSV inhibitor project, dose response (AID 493015)).
In short: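 Assay system: HEp-2 cells / Medium: DMEM/F12 plus heat-inactivated FBS / Dosing: 8-point 1:2 series, 50–0.39 µM, 0.5% DMSO / Schedule: 6-day compound exposure, 37 °C / Detection: CellTiter-Glo luminescence / Replicates: each concentration tested in triplicate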

Question: `O=C(Nc1ccccc1)[C@@H]1CCCN1S(=O)(=O)c1cccc2cccnc12` was tested. Which CC50 did it give?
Answer: 49 µM

Question: With `CC(C)c1ccccc1NC(=O)[C@@H]1CCCN1S(=O)(=O)c1cccc2cccnc12` as the compound, how does the CC50 read?
Answer: 16.5 µM

Question: With `Cc1ccc2c(c1)CCN2C(=O)[C@@H]1CCCN1S(=O)(=O)c1cccc2cccnc12` as the compound, how does the CC50 read?
Answer: 18.1 µM

Question: Which CC50 does the source give for `COc1ccccc1CNC(=O)C1CCN(S(=O)(=O)c2cccc3nonc23)CC1` here?
Answer: > 50 µM (inactive)

Question: Which CC50 does the source give for `Cc1cccc(NC(=O)[C@@H]2CCCN2S(=O)(=O)c2cccc3cccnc23)c1` here?
Answer: 27.6 µM
